Data: ChEMBL document CHEMBL2040816, “Design, synthesis, and structure-activity relationship studies of novel millepachine derivatives as potent antiproliferative agents” (Eur J Med Chem, 2012)

Tests used:
Type in all cases: functional, cell-based
[1] = tested on: SK-OV-3; experiment: Antiproliferative activity against human SKOV3 cells after 24 hrs by MTT assay; settings: SK-OV-3, 24 h
In short: (§1)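 MTT assay. 1 × 10⁴ cells per well were plated and incubated 24 h before dye was added (20 µL of 5 mg/mL MTT in PBS per well), then incubated until a purple precipitate formed. Precipitate dissolved in 150 µL DMSO after medium removal, then absorbance read.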

[2] = tested on: SW-620; experiment: Antiproliferative activity against human SW620 cells after 24 hrs by MTT assay; settings: SW-620, 24 h; in short: as §1
[3] = tested on: HepG2; experiment: Antiproliferative activity against human HepG2 cells after 24 hrs by MTT assay; settings: HepG2, 24 h; in short: as §1
[4] = tested on: HCT-116; experiment: Antiproliferative activity against human HCT116 cells after 24 hrs by MTT assay; settings: HCT-116, 24 h; in short: as §1
[5] = tested on: K562; experiment: Antiproliferative activity against human K562 cells after 24 hrs by MTT assay; settings: K562, 24 h; in short: as §1
[6] = tested on: HT-29; experiment: Antiproliferative activity against human HT-29 cells after 24 hrs by MTT assay; settings: HT-29, 24 h; in short: as §1

SMILES	IC50 [1]	IC50 [2]	IC50 [3]	IC50 [4]	IC50 [5]	IC50 [6]
COc1ccc(C(=O)/C=C/c2cccc(F)c2)c2c1C=CC(C)(C)O2	> 10 µM	> 10 µM	> 10 µM	> 10 µM	> 10 µM	> 10 µM
COc1ccc(C(=O)/C=C/c2cccc(C(F)(F)F)c2)c2c1C=CC(C)(C)O2	9.33 µM	7.87 µM	> 10 µM	9.71 µM	7.85 µM	9.05 µM
COc1ccc(C(=O)/C=C/c2ccc3ccccc3n2)c2c1C=CC(C)(C)O2	2.35 µM	2.25 µM	4.28 µM	4.53 µM	3.02 µM	3.79 µM
COc1ccc(C(=O)/C=C/c2ccc(C(F)(F)F)cc2)c2c1C=CC(C)(C)O2	> 10 µM	> 10 µM	> 10 µM	> 10 µM	> 10 µM	> 10 µM
COc1ccc(C(=O)/C=C/c2ccccc2Cl)c2c1C=CC(C)(C)O2	> 10 µM	> 10 µM	> 10 µM	> 10 µM	> 10 µM	> 10 µM
COc1ccc(C(=O)/C=C/c2cccc(O)c2)c2c1C=CC(C)(C)O2	> 10 µM	> 10 µM	> 10 µM	> 10 µM	> 10 µM	> 10 µM
COc1ccc(C(=O)/C=C/c2ccc(Cl)cc2)c2c1C=CC(C)(C)O2	> 10 µM	> 10 µM	> 10 µM	> 10 µM	> 10 µM	> 10 µM
COc1cccc(/C=C/C(=O)c2ccc(OC)c3c2OC(C)(C)C=C3)c1	9.36 µM	> 10 µM	> 10 µM	> 10 µM	> 10 µM	> 10 µM
COc1ccc(C(=O)/C=C/c2ccsc2)c2c1C=CC(C)(C)O2	> 10 µM	> 10 µM	> 10 µM	> 10 µM	> 10 µM	> 10 µM
COc1ccc(C(=O)/C=C/c2ccc(N(C)C)cc2)c2c1C=CC(C)(C)O2	2.75 µM	0.57 µM	0.73 µM	1.92 µM	3.5 µM	1.87 µM
COc1ccc(C(=O)/C=C/c2ccc(F)cc2)c2c1C=CC(C)(C)O2	> 10 µM	> 10 µM	> 10 µM	> 10 µM	> 10 µM	> 10 µM
COc1ccc(C(=O)/C=C/c2ccccc2)c2c1C=CC(C)(C)O2	> 10 µM	> 10 µM	> 10 µM	> 10 µM	> 10 µM	> 10 µM
CCOc1cc(/C=C/C(=O)c2ccc(OC)c3c2OC(C)(C)C=C3)ccc1O	> 10 µM	> 10 µM	> 10 µM	> 10 µM	> 10 µM	> 10 µM
COc1ccc(C(=O)/C=C/c2cccs2)c2c1C=CC(C)(C)O2	> 10 µM	> 10 µM	> 10 µM	> 10 µM	> 10 µM	> 10 µM
COc1ccc(C(=O)/C=C/c2cc(OC)c(OC)c(OC)c2)c2c1C=CC(C)(C)O2	9.7 µM	9.15 µM	> 10 µM	7.65 µM	> 10 µM	> 10 µM
COc1ccc(C(=O)/C=C/c2ccc(O)cc2)c2c1C=CC(C)(C)O2	> 10 µM	> 10 µM	> 10 µM	> 10 µM	> 10 µM	> 10 µM
COc1ccc(C(=O)/C=C/c2ccc(Br)cc2)c2c1C=CC(C)(C)O2	> 10 µM	> 10 µM	> 10 µM	> 10 µM	> 10 µM	> 10 µM
COc1ccc(C(=O)/C=C/c2ccccn2)c2c1C=CC(C)(C)O2	8.39 µM	5 µM	5.76 µM	6.63 µM	5.4 µM	2.12 µM
COc1ccc(C(=O)/C=C/c2cccc3ccccc23)c2c1C=CC(C)(C)O2	> 10 µM	> 10 µM	> 10 µM	> 10 µM	> 10 µM	> 10 µM

SMILES	IC50 [1]	IC50 [2]	IC50 [3]	IC50 [4]	IC50 [5]	IC50 [6]
COc1ccc(C(=O)/C=C/c2ccc(N(c3ccccc3)c3ccccc3)cc2)c2c1C=CC(C)(C)O2	> 10 µM	> 10 µM	> 10 µM	> 10 µM	> 10 µM	> 10 µM
COc1ccc(C(=O)/C=C/c2cccc(Cl)c2)c2c1C=CC(C)(C)O2	> 10 µM	> 10 µM	> 10 µM	> 10 µM	> 10 µM	> 10 µM
COc1ccc(C(=O)/C=C/c2ccc(O)c(Br)c2)c2c1C=CC(C)(C)O2	> 10 µM	> 10 µM	> 10 µM	> 10 µM	> 10 µM	> 10 µM
COc1ccc(C(=O)/C=C/c2ccc(-c3ccccc3)cc2)c2c1C=CC(C)(C)O2	> 10 µM	> 10 µM	> 10 µM	> 10 µM	> 10 µM	> 10 µM
COc1ccc(/C=C/C(=O)c2ccc(OC)c3c2OC(C)(C)C=C3)cn1	> 10 µM	> 10 µM	> 10 µM	> 10 µM	> 10 µM	> 10 µM
COc1ccc(C(=O)/C=C/c2cccc([N+](=O)[O-])c2)c2c1C=CC(C)(C)O2	9.72 µM	4.09 µM	2.83 µM	8.05 µM	5.87 µM	4.26 µM
COc1ccc(C(=O)/C=C/c2ccc(-n3ccnc3)cc2)c2c1C=CC(C)(C)O2	7.2 µM	> 10 µM	> 10 µM	> 10 µM	> 10 µM	> 6.6 µM
COc1cc(OC)c(OC)cc1/C=C/C(=O)c1ccc(OC)c2c1OC(C)(C)C=C2	> 10 µM	> 10 µM	> 10 µM	> 10 µM	> 10 µM	> 10 µM
COc1ccc(C(=O)/C=C/c2ccc3ccccc3c2)c2c1C=CC(C)(C)O2	7.65 µM	2.14 µM	0.21 µM	5.82 µM	3.67 µM	4.48 µM
COc1ccc(C(=O)/C=C/c2ccc([N+](=O)[O-])cc2)c2c1C=CC(C)(C)O2	3.42 µM	3.52 µM	2.61 µM	8.88 µM	7.77 µM	3.73 µM
COc1ccc(C(=O)/C=C/c2cc(Cl)ccc2O)c2c1C=CC(C)(C)O2	6.27 µM	4.23 µM	6.64 µM	5.24 µM	5.51 µM	4.97 µM
COc1ccc(C(=O)/C=C/c2ccc(OC)c(OC)c2OC)c2c1C=CC(C)(C)O2	> 10 µM	> 10 µM	> 10 µM	> 10 µM	> 10 µM	> 10 µM
COc1ccc(C(=O)/C=C/c2ccco2)c2c1C=CC(C)(C)O2	> 10 µM	> 10 µM	> 10 µM	> 10 µM	> 10 µM	> 10 µM
COc1ccccc1/C=C/C(=O)c1ccc(OC)c2c1OC(C)(C)C=C2	> 10 µM	> 10 µM	> 10 µM	> 10 µM	> 10 µM	> 10 µM
COc1cc(/C=C/C(=O)c2ccc(OC)c3c2OC(C)(C)C=C3)cc(OC)c1O	> 10 µM	> 10 µM	> 10 µM	> 10 µM	> 10 µM	> 10 µM
COc1ccc(/C=C/C(=O)c2ccc(OC)c3c2OC(C)(C)C=C3)c(F)c1	4.88 µM	6.57 µM	7.56 µM	> 10 µM	> 10 µM	> 10 µM
COc1ccc(C(=O)/C=C/c2ccc(Cl)c(Cl)c2)c2c1C=CC(C)(C)O2	9.94 µM	7.7 µM	> 10 µM	9.44 µM	9.03 µM	7.58 µM
COc1ccc(C(=O)/C=C/c2ccc(N3CCCC3)cc2)c2c1C=CC(C)(C)O2	7.37 µM	7.15 µM	4.74 µM	8.59 µM	6.18 µM	8.36 µM
